Compounds with a hit are over-represented: about 4.5% of the library has one in this group of screens.
NF-kB neuron act: compounds increasing NF-kB expression in human neuronal cells. AID 1239. fold change at 12.5 µM. 190,000 tested, 1.6% active. NF-kB reporter expression; active compounds read high; in the data active = fold change above about 3.3
APP 5'UTR act: APP 5'UTR luciferase reporter activation | SH-SY5Y APP 5'UTR luciferase reporter, luminescence; zero percent = DMSO vehicle wells | activation, % at 2 µM | 190,000 tested, 1% active | AID 1276;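 active = activation above a set limit, based on mean plus 3 SD of controls, cut at about 140% in these data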
PERK inh: blocks human PERK kinase | CHO PERK-DD fusion, SEAP luminescence translation reporter | inhibition, % at 5.6 µM | 220,000 tested, 0.17% active | AID 1416;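 active = inhibition above the mean inhibition of all tested compounds plus 3 SD, set separately per screening campaign, cut at about 2.9% in these data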;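 also: PERK kinase domain activated by AP20187 dimerizer at 100 nM; 0% = DMSO with dimerizer and 100% = rapamycin at 8.4 µM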
MDM2 E3 inh: inhibitors of human Mdm2 E3 ubiquitin ligase | signal enhancement, % at 5 µM | 210,000 tested, 0.11% active | cell-based MDM2 ubiquitination luciferase reporter, 2 h; 0 = plate control, 100 = twice control, blank-subtracted | AID 1230 | Q00987;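 active = signal enhancement of 30% or more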;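 also: luminescence tracks abundance of the self-degrading MDM2-luciferase fusion protein; higher signal means inhibition of MDM2 E3 ligase activity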
Target sequence (Q00987 whole entry, looked up, the tested form may be a part): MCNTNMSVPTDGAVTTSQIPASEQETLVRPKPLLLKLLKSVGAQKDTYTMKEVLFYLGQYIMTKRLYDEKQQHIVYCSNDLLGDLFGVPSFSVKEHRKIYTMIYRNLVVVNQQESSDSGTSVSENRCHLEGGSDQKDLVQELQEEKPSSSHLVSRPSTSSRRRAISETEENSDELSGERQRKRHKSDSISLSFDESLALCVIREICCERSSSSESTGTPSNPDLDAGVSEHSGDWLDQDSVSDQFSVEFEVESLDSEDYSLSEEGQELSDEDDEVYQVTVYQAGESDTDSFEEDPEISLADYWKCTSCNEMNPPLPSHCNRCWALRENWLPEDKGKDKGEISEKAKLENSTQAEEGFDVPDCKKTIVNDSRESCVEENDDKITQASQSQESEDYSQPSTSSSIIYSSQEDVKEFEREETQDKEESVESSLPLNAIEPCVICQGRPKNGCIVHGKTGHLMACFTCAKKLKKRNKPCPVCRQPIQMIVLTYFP
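Test system: mammalian cells stably expressing self-ubiquitinating, self-degrading MDM2 E3–luciferase fusion; Amount: 2000 cells in each well; Medium: DMEM; Schedule: 4 h settle plus 2 h compound, 37 °C; Technique: SteadyLite luciferase luminescence after 15 min room-temperature reagent incubation; Benchmarks: plate control and blank wells.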
STAT1 activator: increases IFN-gamma driven STAT1 reporter signal | activation (% of control), % at 5.5 µM | 200,000 tested, 2.6% active | NIH 3T3 STAT1-luciferase reporter, luminescence; 100% = IFN-gamma alone, no compound;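 active = activation above the screen-wide mean activation plus 3 SD, cut at about 130% in these data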;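 also: raw ratio to IFN-gamma control signal so 100% means no change and 0% no light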
AHR act: activators of human aryl hydrocarbon receptor; P35869; AHR-responsive luciferase reporter cells, luminescence; activation, % at 5 µM; 320,000 tested, 2.5% active; in the data active = activation above about 47%;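 also: 0% = vehicle wells and 100% = reference agonist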
* marks the source's active call; other numbers are inactive results; . = no result shown.

SMILES	NF-kB neuron act	APP 5'UTR act	PERK inh	MDM2 E3 inh	STAT1 activator	AHR act
Cc1ccc(OCC(=O)Nc2ccc(F)cc2)c([N+](=O)[O-])n1	1.2	68	0	-5	142*	5
COc1ccc(/C=N/OC(=O)Nc2ccccc2OC)cc1	6.3*	92	1	-10	107	5
O=C(COc1cc(F)ccc1[N+](=O)[O-])Nc1cccc(Br)c1	1.3	40	1	-17	129*	9
COCCNC(=O)Nc1ccc2c(c1)N(C)C(=O)CS2	1.5	-17	1	-2	100	13
CCOc1ccc(-c2ccc(SCC)nn2)cc1	5*	167*	0	-46	78	-6
O=C(CSc1ncnc2c1oc1ccccc12)c1cccs1	1.4	31	1	-17	112	28
CCOc1ccccc1N(C)C(=O)Cn1ncc2c([nH]c3ccc(C)cc32)c1=O	.	.	.	.	.	24
CC(C)N(C(=O)/C=C/c1cccc([N+](=O)[O-])c1)C(C)C	0.99	-17	3.6*	-3	97	4
CCC(=O)NC(c1ccccc1OC)c1ccc2cccnc2c1O (stereo unspecified)	6.9*	-89	-2	0	95	1
O=C(/C=C/c1nc2ccccc2s1)N1CCCCCC1	2.6	118	0	-26	132*	-5
Nc1ccc(CNC(=O)OCC2c3ccccc3-c3ccccc32)cc1	.	.	.	.	.	55*
CCCCCCCOc1ccc(OC(=O)c2ccncc2)cc1	8.6*	-3	2	-3	97	0
CCOC(=O)CNC(=O)CSc1ncnc2c1nnn2-c1ccc(F)cc1	1.7	-5	0	-4	97	1
O=S1(=O)N(Cc2ccccc2F)CCCN1Cc1c(F)cccc1Cl	.	.	.	.	.	1
Cc1cc(/C=N/NC(=O)c2cccc(N(C)C)c2)c(C)n1-c1cc(C(=O)O)cc(C(=O)O)c1	1.4	4	0	-8	113	.
COc1ccccc1C(CNc1ccc(S(=O)(=O)N2CCCC2)cc1[N+](=O)[O-])N(C)C (stereo unspecified)	.	.	.	.	.	1
CCCCOc1ccc(-c2ncc([N+](=O)[O-])cn2)cc1	.	.	1	-22	.	-1
Cn1c2ccccc2c2cc(/C=C(\NC(=O)c3ccccc3)C(=O)O)ccc21	.	-2	1	.	.	13
C/C(=C\C(=O)c1ccc(C)cc1)Nc1ccc(N2CCOCC2)cc1	1	-1	0	-9	103	.
Cc1nn(-c2ccc(Cl)cc2Cl)c(=O)c2ccccc12	1.1	-6	1	-6	102	0
COc1ccc(OC)c(/C=N/NC(=O)CCc2n[nH]c(=O)[nH]c2=O)c1	0.94	5	1	-17	102	60*
O=C(Nc1cnn(C23CC4CC(CC(C4)C2)C3)c1)c1cc(-c2ccccc2)on1	1	-16	1	-15	106	-2
Cc1ccc(C(=O)/C=C/Nc2ccc3c(c2)OCO3)cc1	6*	95	0	4	132*	25
COc1ccc(NC(=O)N2CCc3ccccc3C2)c(OC)c1	.	.	.	.	.	33
CS(=O)(=O)N1CCN(c2ccccc2NC(=O)c2ccc(Cl)cc2)CC1	0.98	-17	-1	-16	98	79*
SMILES	NF-kB neuron act	APP 5'UTR act	PERK inh	MDM2 E3 inh	STAT1 activator	AHR act
Cc1cc(C2=NNC(=Nc3ccccc3)SC2)c(C)n1C	2.1	9	0	-8	142*	3
O=C(Cc1ccccc1)NCC(=O)OCc1ccc([N+](=O)[O-])cc1	1.1	19	0	-88	100	0
CC1CCCCC1NC(=O)/C=C/c1nc2ccccc2s1 (stereo unspecified)	2	-16	0	-13	117	11
Cc1ccc2nc(-c3ccc(N)cc3)sc2c1	.	.	1	-74	.	0
CCOC(=O)c1sc(=NC(=O)c2ccco2)n(C)c1C	2.1	31	0	10	129*	18
CCOP(=O)(OCC)/C(=C/N1CCCCC1)NC(=O)c1ccccc1	1	6	1	-10	89	64*
Cc1ccc(N=Nc2c(N)n[nH]c2N)cc1	.	.	.	.	.	6
Cc1[nH]c2ccccc2c1/C=N/NC(=O)CCC(=O)Nc1ccccc1	0.92	16	0	3	100	18
COc1ccc(CNn2c(C)nc3ccccc3c2=O)cc1	0.87	27	0	-12	112	70*
Cc1nn(Cc2ccccc2)c(C)c1/C=N/NC(=O)c1cccnc1	1.1	-4	1	0	99	71*
NC(=O)c1c(NC(=O)c2ccc(F)cc2Cl)sc2c1CCC2	.	.	.	.	.	56*
CC(C)Oc1ccc(C(=O)NN2C(=O)NC3(CCCCC3)C2=O)cc1	.	.	.	.	.	1
CCOC(=O)c1c(C)[nH]c(C2=NNC(=Nc3cccc(Cl)c3)SC2)c1C	1.1	10	-1	-7	96	120*
Cc1[nH]c2ccccc2c1N=Nc1ccccc1F	1.1	29	1	-6	111	51*
Cc1ccccc1OCc1nc(-c2ccccc2)no1	2.9	79	1	-6	137*	8
CCOc1cccc2sc(NC(=O)CCS(=O)(=O)c3ccccc3)nc12	.	.	.	.	.	57*
CC(=O)N1CCc2cc(S(=O)(=O)NCCCN3CCC(C)CC3)ccc21	.	.	.	.	.	-1
O=C(c1ccccc1)N1CCN(c2ccc([N+](=O)[O-])c(NCc3cccnc3)c2)CC1	1	-4	-1	-94	98	25
COc1ccc(Br)cc1/C=N/Nc1cccc(C(=O)O)c1	1.8	18	1	0	108	13
O=C(CNC(=O)c1ccc(-c2ccccc2)cc1)Nc1cccc(CO)c1	.	.	.	.	.	22
COc1ccc(NC(=O)COC(=O)c2ccc([N+](=O)[O-])o2)cc1Cl	1.1	-3	1	-13	102	2
CCOC(=O)c1cnc(Nc2nc3ccccc3o2)nc1CSC(=S)N(CC)CC	24*	-41	1	5	105	-2
Cc1snc2sc(C(=O)c3ccc(Br)cc3)c(N)c12	1.3	3	0	1	135*	-4
C/C(O)=C(/C=Nc1ccccc1)C(=O)Nc1ccccc1	1.3	-11	-1	-2	96	48*
Cc1ccc(SC/C(O)=C(\C#N)c2nc3ccccc3s2)cc1	0.93	-7	1	-4	104	7
O=[N+]([O-])c1ccc(Nc2ccc(Cl)cc2)nc1	2.1	7	0	-4	95	-6
Nc1nc(CCOc2ccc(F)cc2)cs1	1.8	30	0	-12	141*	.
CCC(=O)N1c2ccccc2NC2=C(C(=O)CC(c3ccco3)C2)C1c1ccco1 (stereo unspecified)	1.1	5	1	-15	95	5
O=C1CCC/C(=N\NC(=O)c2ccc(CSc3cccc4cccnc34)cc2)C1	1.2	-8	1	-5	101	5
CN(C)/C=N/c1nc2nccc(-c3cccnc3)n2n1	0.99	3	1	5	107	58*

From PubChem
